The text below walks through data of ChEMBL document CHEMBL4033790, “Design and Synthesis of Novel Deuterated Ligands Functionally Selective for the γ-Aminobutyric Acid Type A Receptor (GABAAR) α6 Subtype with Improved Metabolic Stability and Enhanced Bioavailability” (J Med Chem, 2018).

Data set [1] can be described thus: Drug level in human liver microsomes treated with 8-Chloro-2-(3-methoxy-d3-phenyl)-2,5-dihydro-3H-pyrazolo[4,3-c]quinolin-3-one after 60 mins by LC-MS analysis. The data set is classed as ADME. The note with it: 1 h. For orientation: Liver microsomes are a subcellular fraction often used to study metabolism.
Data set [2] is described as follows: Drug level in mouse liver microsomes treated with 8-Chloro-2-(3-methoxy-d3-phenyl)-2,5-dihydro-3H-pyrazolo[4,3-c]quinolin-3-one after 60 mins by LC-MS analysis. It counts as ADME. Particulars: 1 h; call rule not given here.
A further data set deals with Brain. Nature of the data set: AUC (0 to 12 hrs) in Wistar rat brain at 10 mg/kg, ip administered as single dose by HPLC-MS/MS analysis. It counts as ADME, organism-based. Details: dose 10 mg/kg, time < 12 hr, route intraperitoneal. Particulars: in vivo.
A short description of data set [3]: Terminal elimination half-life in Wistar rat brain at 10 mg/kg, ip administered as single dose by HPLC-MS/MS analysis. The note with it: read-out: beta t1/2 (converted). It counts as ADME, organism-based. The gist of the method: (§1)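 Male Wistar rats (250–350 g) received a single i.p. dose of 10 mg/kg as a 5 mg/ml suspension in 85% water, 14% propylene glycol and 1% Tween 80. Three rats per time point were sacrificed at 5, 20, 60, 180 and 720 min for plasma and brain. Samples were cleaned up by solid-phase extraction and quantified by HPLC-MS/MS.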

The test system of data set [4] is Rattus norvegicus. Nature of the data set: Toxicity in Wistar rat assessed as total distance traveled at 10 mg/kg, ip administered for 45 mins by cued water-maze method (reference value: 8.04 +/- 1.16 meter). The data set is classed as organism-based. Particulars: in vivo, 0.75 h.
Data set [5] is described as follows: Cmax in Wistar rat brain at 10 mg/kg, ip administered as single dose measured at 5 to 720 mins post dose by HPLC-MS/MS analysis. The data set is classed as ADME, organism-based. Details: dose 10 mg/kg, route intraperitoneal. The gist of the method: (§2)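 Male Wistar rats (250-350 g) given a single 10 mg/kg i.p. dose of a 5 mg/ml suspension in 85% distilled water, 14% propylene glycol, 1% Tween 80. Three rats per time point (5, 20, 60, 180, 720 min). Blood and brain were collected after sacrifice. Drug was recovered by solid phase extraction and quantified by HPLC-MS/MS.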

In the next data set the test system is Liver. In words: Half life in mouse liver microsomes at 10 uM by LC-MS/MS analysis. The data set is classed as ADME, microsome. The gist of the method:
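Compound at 10 μM final was preincubated 5 min at 37 °C with NADPH regenerating system in phosphate buffer, pH 7.4. Human or mouse liver microsomes (0.5 mg/mL protein) were added to start the reaction. Samples were taken at 0 (no microsomes) and 10–60 min and measured by LC-MS/MS against an internal standard. Half-life = 0.693/k, with k the slope of ln peak-area ratio versus time. Three experiments, each in duplicate.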

The subject of data set [6] is Rattus norvegicus. In words: Toxicity in Wistar rat assessed as peripheral ring distance at 10 mg/kg, ip administered for 45 mins by cued water-maze method (reference value: 67.44 +/- 4.60%). It counts as organism-based. Particulars: in vivo, 0.75 h.
A short description of data set [7]: Metabolic stability in human liver microsomes assessed as parent compound remaining at 10 uM after 60 mins by LC-MS analysis. The data set is classed as ADME, microsome. Particulars: read-out: Stability. The gist of the method:
(§3)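 The 60 min samples of the microsomal incubation (10 μM compound, human or mouse liver microsomes at 0.5 mg/mL, NADPH regenerating system, 37 °C) were analysed by LC-MS. Detection used SIM mode with dual ESI/APCI ionization, calibrated to the retention times and masses of the parent and its O-demethylated metabolites. Peak intensities were measured.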

The nature of data set [8]: Tmax in Wistar rat brain at 10 mg/kg, ip administered as single dose by HPLC-MS/MS analysis. The data set is classed as ADME, organism-based. The gist of the method: as §1
The next data set has as its system Mus musculus. Nature of the data set: Neurotoxicity in Swiss Webster mouse assessed as induction of motor impairment at 60 mg/kg administered via oral gavage measured after 10 to 60 mins by rotarod method. It counts as toxicity, organism-based. The note with it: in vivo. (In general: In the rotarod test animals must keep their balance on a rotating rod.)
Data set [9] has as its target Voltage-gated inwardly rectifying potassium channel KCNH2 (Homo sapiens, UniProt Q12809). In words: Displacement of [3H]-dofetilide from human ERG expressed in HEK cell membranes at >10 uM after 60 to 90 mins by scintillation counting. In general terms: Displacement assays read how much labelled ligand stays bound in the presence of the test substance.
Data set [10] relates to Rattus norvegicus. Nature of the data set: Toxicity in Wistar rat assessed as total distance traveled at 10 mg/kg, ip administered for 45 mins measured for 5 min by elevated plus maze method (reference value: 6.71 +/- 0.56 meter). Particulars: in vivo. It counts as organism-based.
The nature of data set [11]: Ratio of brain AUC (0 to t) to plasma AUC (0 to t), Kp of the compound in Wistar rat at 10 mg/kg, ip administered as single dose by HPLC-MS/MS analysis. It counts as ADME, organism-based.
Data set [12] relates to Rattus norvegicus. Nature of the data set: Toxicity in Wistar rat assessed as grip strength by measuring peak force of pull necessary to overcome strength of animal's grip at 10 mg/kg, ip (reference value: 2.79 +/- 0.16 kg/kg). The data set is classed as organism-based. The note with it: in vivo.
The test system of data set [13] is Rattus norvegicus. Nature of the data set: Toxicity in Wistar rat assessed as average swim speed at 10 mg/kg, ip administered for 45 mins by cued water-maze apparatus method (reference value: 0.21 +/- 0.01 meter/s). The data set is classed as organism-based. Particulars: in vivo, 0.75 h.
A further data set deals with HEK-293T. Nature of the data set: Cytotoxicity against HEK293T cells assessed as reduction in cell viability up to 400 uM after 48 hrs by CellTiter-Glo assay. It counts as cell-based. Particulars: human. The method, boiled down: (§4)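 HEK293T and HepG2 cells grown in high-glucose DMEM with non-essential amino acids, 10 mM HEPES, penicillin/streptomycin and 10% heat-inactivated FBS. Cells were harvested with trypsin and plated; compound was pin-transferred 3 h later. Incubation was 48 h, then CellTiter-Glo luminescence was read. Controls were DMSO (negative) and a cytotoxic aminoketone (positive). Quadruplicates, three independent runs, normalized to controls, nonlinear regression.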

Data set [14] concerns Rattus norvegicus. Nature of the data set: Toxicity in Wistar rat assessed as closed arm entries at 10 mg/kg, ip administered for 45 mins measured for 5 min by elevated plus maze apparatus method (reference value: 3.63 +/- 0.42). The note with it: in vivo. It counts as organism-based.
Data set [15] deals with Rattus norvegicus. In words: Hyperlocomotor activity in Wistar rat assessed as total distance travelled at 10 mg/kg, ip after 60 mins. The data set is classed as ADME, organism-based. Particulars: in vivo, 1 h.
The nature of data set [16]: Metabolic stability in mouse liver microsomes assessed as parent compound remaining at 10 uM after 60 mins by LC-MS analysis. It counts as ADME, microsome. Particulars: read-out: Stability. The gist of the method:
as §3

The next data set has as its system HepG2. Nature of the data set: Cytotoxicity against human HepG2 cells assessed as reduction in cell viability up to 400 uM after 48 hrs by CellTiter-Glo assay. It counts as cell-based. The note with it: hepg2, 48 h. The method, boiled down: as §4
A short description of data set [17]: AUC (0 to 12 hrs) in Wistar rat plasma at 10 mg/kg, ip administered as single dose by HPLC-MS/MS analysis. It counts as ADME, organism-based. Further details: time < 12 hr, dose 10 mg/kg, route intraperitoneal.
Data set [18] is described as follows: Terminal elimination half-life in Wistar rat plasma at 10 mg/kg, ip administered as single dose by HPLC-MS/MS analysis. It counts as ADME, organism-based. Particulars: read-out: beta t1/2 (converted). The gist of the method: as §1
The test system of data set [19] is Rattus norvegicus. In words: Toxicity in Wistar rat assessed as open arm entries at 10 mg/kg, ip administered for 45 mins measured for 5 min by elevated plus maze apparatus method (reference value: 23.07 +/- 5.47%). It counts as organism-based. The note with it: in vivo.
The nature of data set [20]: Cmax in Wistar rat plasma at 10 mg/kg, ip administered as single dose measured at 5 to 720 mins post dose by HPLC-MS/MS analysis. It counts as ADME, organism-based. Details: dose 10 mg/kg, route intraperitoneal. The method, boiled down: as §2
A short description of data set [21]: Tmax in Wistar rat plasma at 10 mg/kg, ip administered as single dose by HPLC-MS/MS analysis. The data set is classed as ADME, organism-based. The method, boiled down: as §1

Chain of Voltage-gated inwardly rectifying potassium channel KCNH2 (Q12809 whole entry): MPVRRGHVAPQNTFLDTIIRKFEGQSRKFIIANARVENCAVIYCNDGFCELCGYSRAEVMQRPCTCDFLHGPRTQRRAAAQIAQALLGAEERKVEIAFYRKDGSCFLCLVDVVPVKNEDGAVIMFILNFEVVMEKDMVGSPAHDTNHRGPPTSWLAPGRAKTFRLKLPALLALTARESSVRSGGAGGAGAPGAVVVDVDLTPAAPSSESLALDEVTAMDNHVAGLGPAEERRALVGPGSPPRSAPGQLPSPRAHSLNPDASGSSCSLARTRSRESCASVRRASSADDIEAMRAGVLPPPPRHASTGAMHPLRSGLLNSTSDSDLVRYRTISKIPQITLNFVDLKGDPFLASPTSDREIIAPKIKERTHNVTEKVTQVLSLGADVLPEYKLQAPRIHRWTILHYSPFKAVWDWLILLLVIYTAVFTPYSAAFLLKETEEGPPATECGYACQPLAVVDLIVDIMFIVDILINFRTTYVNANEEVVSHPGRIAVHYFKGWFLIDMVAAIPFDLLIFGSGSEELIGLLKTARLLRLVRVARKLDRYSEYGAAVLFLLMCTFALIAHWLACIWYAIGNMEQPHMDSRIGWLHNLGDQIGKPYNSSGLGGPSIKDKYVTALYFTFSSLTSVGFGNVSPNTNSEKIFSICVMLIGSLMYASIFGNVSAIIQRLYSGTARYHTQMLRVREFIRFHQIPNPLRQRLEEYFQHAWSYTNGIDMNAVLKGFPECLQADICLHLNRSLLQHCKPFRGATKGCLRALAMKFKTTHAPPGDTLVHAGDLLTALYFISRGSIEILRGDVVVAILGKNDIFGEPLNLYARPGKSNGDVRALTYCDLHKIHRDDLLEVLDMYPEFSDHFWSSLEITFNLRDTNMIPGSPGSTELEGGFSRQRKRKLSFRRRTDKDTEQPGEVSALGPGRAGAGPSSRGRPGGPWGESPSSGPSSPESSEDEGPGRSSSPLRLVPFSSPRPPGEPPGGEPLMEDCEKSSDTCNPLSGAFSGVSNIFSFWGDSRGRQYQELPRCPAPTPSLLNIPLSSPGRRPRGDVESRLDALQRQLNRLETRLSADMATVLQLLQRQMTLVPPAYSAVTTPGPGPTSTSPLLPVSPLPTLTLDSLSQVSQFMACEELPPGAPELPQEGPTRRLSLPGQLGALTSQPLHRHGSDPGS

`O=c1c2c[nH]c3ccc(Cl)cc3c-2nn1-c1cccc(O)c1`: the Drug metabolism result in data set [1] and in data set [2] was “Metabolite_Detected” in each case.

What is called Cmax is the highest concentration seen after dosing. By Tmax is commonly meant the time from dosing to the highest level. Broadly, the Kp is the ratio of the level in a tissue or fluid to that in plasma or blood. In general, AUC(0-t) refers to exposure summed from dosing to a finite time, without extrapolation to infinity. The low end stands for less exposure, the high end for more exposure. Take `[2H]C([2H])([2H])Oc1ccccc1-n1nc2c3cc(Cl)ccc3[nH]cc-2c1=O`: the AUC with Brain came out at 269.03 ng·h/g. In addition, the half-life in data set [3] was 5.54 h; in data set [18], 3.66 h. For the same molecule, the Activity in the data set on Rattus norvegicus [4] is recorded as 9.93 m; with Rattus norvegicus [6], 69.34%; in the data set on Mus musculus, “Non-Toxic”; with Rattus norvegicus [10], 6.14 m; with Rattus norvegicus [12], 2.66 kg/kg; in the data set on Rattus norvegicus [13], 0.22 meter/s. In addition, the Activity entry is recorded as “Non-Toxic” in the data set with HEK-293T; 3.5 with Rattus norvegicus [14]; “Non-Toxic” in the data set with Rattus norvegicus [15]; “Non-Toxic” in the data set on HepG2; 20.6% in the data set on Rattus norvegicus [19]. Also, the Cmax in [5] is 65.6 ng/g; in data set [20] it was 434 ng/mL. The t1/2 in the data set with Liver was determined as 16.6 h. Further, the remaining at 1 h, 10 µM turned out to be 94.8% in data set [7] and 94.9% in data set [16]. In addition, the Tmax in [8] and in [21] was 0.78 h each time. Besides, in data set [9], the “inhibition (INH)” value was “Not Active”. Moreover, the Kp in [11] was determined as 0.15. The AUC(0-t) at 12 h in data set [17] came to 1800 ng·h/mL.
